Source: ChEMBL document CHEMBL1147824, “Synthesis, biological activity, and DNA-damage profile of platinum-threading intercalator conjugates designed to target adenine” (J Med Chem, 2006)

Legend:
HL-60 = test: Cytotoxicity against human HL60 cell line by MTS assay; assay type: functional, cell-based
In short: (§1)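 Cells kept at 37 °C in humidified 5% CO2/95% air and seeded at 700 cells/well (H460) or 27 500 cells/well (HL-60). Log-phase cells were exposed in triplicate to serial drug dilutions for 72 h; stocks in DMSO, PBS or DMF, final organic solvent under 0.1%. MTS/PMS added for 3 h, A490 read. IC50 from sigmoidal dose-response fit; mean of at least three experiments.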

NCI-H460 = test: Cytotoxicity against human H460 cell line by MTS assay; assay type: functional, cell-based; in short: as §1

Compound	IC50 (HL-60) [µM]	IC50 (NCI-H460) [µM]
CNC(=S)N(C)CCNc1c2ccccc2nc2ccccc12	11.5	9.5
CCNC(=O)NCCNC(=O)c1cccc2c(NCCN(C)/C(S)=N/C)c3ccccc3nc12	> 100	> 100
CCNC(=O)NCCCCNC(=O)c1cccc2c(NCCN(C)/C(S)=N/C)c3ccccc3nc12	> 100	> 100
C/N=C(\S)N(C)CCNc1c2ccccc2nc2c(C(=O)NCCNC(=O)Nc3ccccc3)cccc12	> 50	31.9
C/N=C(\S)N(C)CCNc1c2ccccc2nc2c(C(=O)NCCCCNC(=O)Nc3ccccc3)cccc12	0.39	3.1
C/N=C(\S)N(C)CCNc1c2ccccc2nc2c(C(=O)NCCN(C)C)cccc12	1.4	2.2
C/N=C(\S)N(C)CCNc1c2ccccc2nc2c(C(=O)NCCO)cccc12	27.4	41.1
C/N=C(\S)N(C)CCNc1c2ccccc2nc2c(C(=O)NCCOC(C)=O)cccc12	29.5	17.6
